The record followed here is ChEMBL document CHEMBL1649171, “Metabolism of an alkyl polyamine analog by a polyamine oxidase from the microsporidian Encephalitozoon cuniculi” (Antimicrob Agents Chemother, 2009).

Values joined by “and” are separate entries in the source; they are usually repeats but may differ in a detail not shown here. Equal entries are not always repeated.

Assay [1] deals with Encephalitozoon cuniculi. Nature of the assay: Activity of Encephalitozoon cuniculi polyamine oxidase assessed as hydrogen peroxide release per mg protein by spectrophotometry relative to 0.1 mM N'-acetylspermine. In short, it runs like this: (§1)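 Crude enzyme came from mature E. cuniculi spores collected from culture overlay. Spores were washed in PBS pH 6.8, given 1% SDS for 5 min, glass-bead disrupted to >80% breakage, and clarified at 2,200 × g. The 1 ml assay at 37°C held 0.1 M glycine pH 7.0, 10 U horseradish peroxidase, 5 mM ABTS and 22–220 μg protein. Substrate started the reaction. A420 was followed 15 or 30 min; initial linear rate minus no-substrate control.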

In assay [2] the test system is Encephalitozoon cuniculi. Nature of the assay: Activity of Encephalitozoon cuniculi polyamine oxidase assessed as hydrogen peroxide release per mg protein by spectrophotometry relative to 1 mM N'-acetylspermine. In short, it runs like this: as §1
For assay [3], the system named is Encephalitozoon cuniculi. Nature of the assay: Activity of Encephalitozoon cuniculi polyamine oxidase assessed as hydrogen peroxide release by spectrophotometry. In short, it runs like this: as §1
A short description of assay [4]: Inhibition of Encephalitozoon cuniculi polyamine oxidase assessed as hydrogen peroxide release using N'-acetylspermine substrate by spectrophotometry. In short, it runs like this:
(§2)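 Crude spore extract (SDS-washed spores, glass-bead disrupted, clarified at 2,200 × g) in 0.1 M glycine, pH 7.0, with horseradish peroxidase and ABTS. Runs used N1-acetylspermine at 100–2,000 μM, alone or with the analog fixed at 5, 50 or 100 μM; the analog alone was run at 1–25 μM. Reactions were started with 67 μg extract, and A420 was read for 15 min. Kinetic constants came from Hanes-Woolf plots ([S]/V vs [S]).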

Assay [5] deals with Encephalitozoon cuniculi. Nature of the assay: Activity of Encephalitozoon cuniculi polyamine oxidase assessed as hydrogen peroxide release per mg protein by spectrophotometry. In short, it runs like this: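 Enzyme was a clarified glass-bead homogenate of SDS-washed mature spores (>80% breakage). Reactions at 37°C held 0.1 M glycine, pH 7.0, 10 U HRP, 5 mM ABTS and 22–220 μg protein, and were started with substrate (1 mM N1-acetylspermine or another, e.g. 0.1 mM). Peroxide was followed as ABTS oxidation at 420 nm (ε 3.6 × 10⁴ M⁻¹ cm⁻¹) for 15 or 30 min. Values are the initial linear rate minus a no-substrate control.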

Assay [6] concerns Encephalitozoon cuniculi. Nature of the assay: Activity of Encephalitozoon cuniculi polyamine oxidase assessed as hydrogen peroxide release by spectrophotometry in presence of 1,15-bis{N-[O-phenyl)benzylamino}-4,12-diazapentadecane. In short, it runs like this:
as §2

As usually defined, the Km is the substrate concentration at which the rate is half of its maximum. The Vmax is the top rate of the reaction or transport when substrate is in excess. By Ki is commonly meant the dissociation constant of the complex between target and ligand, obtained from inhibition or displacement. `c1ccc(-c2ccccc2CNCCCNCCCCCCCNCCCNCc2ccccc2-c2ccccc2)cc1`: the fold change (FC) was determined as 0.8 in the assay on Encephalitozoon cuniculi [1] and 0.31 with Encephalitozoon cuniculi [2]. Further, the Michaelis constant (Km) in the assay with Encephalitozoon cuniculi [3] is 2 µM. Further, in the assay with Encephalitozoon cuniculi [3], the Vmax was determined as 7.6 µM/min. In assay [4], the Ki turned out to be 40 µM.

Turning to `c1ccc(CNCCCNCCCCCCCNCCCNCc2ccccc2)cc1`, the fold change (FC) with Encephalitozoon cuniculi [1] stood at 0.98; with Encephalitozoon cuniculi [2], 0.89. The Activity with Encephalitozoon cuniculi [5] is 1370 nmol/min and 690 nmol/min.

Regarding `CC(=O)NCCCNCCCCNCCCN`, in the assay with Encephalitozoon cuniculi [6], the Km is 15 µM and the Vmax came out at 17.5 µM/min. In addition, in the assay with Encephalitozoon cuniculi [3], the Km was 30 µM and the maximal velocity (Vmax) worked out at 10 µM/min.
